Experimental data pooled from the literature.
Compare with care: the assays were run in different laboratories.
Target: Sodium-dependent serotonin transporter (SLC6A4, Homo sapiens, UniProt P31645)

| Structure (SMILES) | effect on | mode | method | concentration | inhibition [%] |
| --- | --- | --- | --- | --- | --- |
| C[C@H](NC(=O)Nc1cc2[nH]ncc2c(CO)n1)c1ccccn1 | cell-free assay |  |  | 10 µM | -0.787 |
| CC(C)N1CCC[C@H]1CNC(=O)c1cn(C2CCCC2)c(=O)c2c1c1ccccc1n2C | ligand displacement |  | radioligand | 10 µM | 22 |
| Clc1ccc2c(C3CCN(CCc4c[nH]c5ccccc45)CC3)c[nH]c2c1 | ligand displacement |  | radioligand | 10 µM | 99 |
| COc1ccc(S(=O)(=O)N2CCCCC2)cc1C | ligand displacement |  | radioligand | 10 µM | < 30 |
| CN(CCN1CCC(OC(=O)Nc2ccccc2-c2ccccc2)CC1)C(=O)c1ccc(CN2CCC(C(N)=O)CC2)cc1 | ligand displacement |  | radioligand | 1 µM | -1 |
| c1ccc(C(NCCNC(c2ccccc2)c2ccccc2)c2ccccc2)cc1 | transporter uptake | inhibitor |  | 10 µM | 29 |
| COCc1c(-c2cc3cc(C)cc(OC)c3s2)c2c(N)ncnn2c1CN1CCNC(=O)C1 | ligand displacement |  | radioligand | 10 µM | 3 |
| CCc1ccccc1C(=O)Nc1n[nH]c2c(C)c(F)c(C3C(C#N)=C(C)N(C)C(C)=C3C#N)cc12 | ligand displacement |  |  | 10 µM | -6.24 |
| CCN(CC)CCCC[C@H](NC(=O)[C@H](CC(C)C)NC(=O)[C@H](C)NC(=O)[C@H](Cc1ccccc1)NC(=O)c1ccc(C(C)(C)C)cc1)C(=O)N[C@@H](CO)C(=O)OC | ligand displacement |  | radioligand | 10 µM | 5 |
| C[C@H](C(=O)N[C@H]1COc2ccccc2[C@@H]1S(C)(=O)=O)c1ccc(F)cc1 | transporter uptake | inhibitor |  | 10 µM | 11 |
